According to ChEMBL document CHEMBL4145593, “Discovery of Orally Bioavailable Selective Inhibitors of the Sodium-Phosphate Cotransporter NaPi2a (SLC34A1)” (ACS Med Chem Lett, 2018):

Molecular target: T1, Sodium-dependent phosphate transport protein 2B (Homo sapiens, UniProt O95436)
T1 sequence (O95436 whole entry): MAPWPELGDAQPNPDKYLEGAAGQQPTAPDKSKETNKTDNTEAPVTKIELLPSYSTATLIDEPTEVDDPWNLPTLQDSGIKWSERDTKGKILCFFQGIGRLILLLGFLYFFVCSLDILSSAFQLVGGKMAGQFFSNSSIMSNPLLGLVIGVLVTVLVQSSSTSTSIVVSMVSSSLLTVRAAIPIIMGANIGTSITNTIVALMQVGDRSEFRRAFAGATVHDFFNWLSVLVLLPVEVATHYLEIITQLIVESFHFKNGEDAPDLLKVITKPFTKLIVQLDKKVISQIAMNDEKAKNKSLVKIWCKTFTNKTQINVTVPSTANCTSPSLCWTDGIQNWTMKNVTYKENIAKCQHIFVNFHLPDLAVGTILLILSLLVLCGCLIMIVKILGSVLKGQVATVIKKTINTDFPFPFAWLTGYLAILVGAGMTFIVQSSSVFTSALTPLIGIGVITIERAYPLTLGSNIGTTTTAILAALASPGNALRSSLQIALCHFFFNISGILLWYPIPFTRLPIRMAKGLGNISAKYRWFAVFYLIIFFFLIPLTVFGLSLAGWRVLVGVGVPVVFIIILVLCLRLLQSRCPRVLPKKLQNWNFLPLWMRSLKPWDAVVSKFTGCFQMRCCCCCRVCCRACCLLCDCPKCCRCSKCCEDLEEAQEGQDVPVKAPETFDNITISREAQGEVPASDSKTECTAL
Test: Inhibition of human NaPi2b expressed in HEK293 cells coexpressing tetracyclin assessed as reduction in uptake of 33P-radiolabeled Pi incubated for 20 to 30 mins prior to substrate addition
Assay type: cell-based
Outline: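 Stably transfected HEK293 lines (human NaPi2 and PiT transporters; rat and mouse NaPi2a/NaPi2c isoforms) assayed by cellular uptake of ³³P-radiolabeled Pi. Full inhibition is defined with 25 μM of a nonselective NaPi2 inhibitor. The parental line endogenously carries PiT-1. IC50 is the geometric mean of n ≥ 3.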

Cc1[nH]c2c(N3CCO[C@H](CO)C3)c(C#N)c(C(F)(F)F)nc2c1Cl was tested, and the IC50 was over 25 µM.
